The list is not random: actives were taken first. Their share in the collection is about 2.1%.
PfGluPho inh = PfG6PD (Plasmodium falciparum) enzyme inhibition | AID 504690 | 0.78% of 350,000 active | inhibition, % at 20 µM | PfGluPho enzyme, NADPH resazurin-diaphorase fluorescence;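 active means inhibition reaching at least a set limit at 20 µM in the primary screen, cut at about 59% in these data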
HKDC1 inhibitor = HKDC1 (human) hexokinase inhibition; recombinant HKDC1, G6PDH/diaphorase resazurin coupled fluorescence; 0.16% of 340,000 active; AID 493160; inhibition, % at 20 µM; Q2TB90;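 active means inhibition above about 35% when tested at 20 µM, limit read from the data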
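test system = in-house recombinant HK5 (HKDC1) enzyme | amount = HKDC1 at 5 µg/mL | control set = DMSO-enzyme wells negative, buffer-substituted wells positive | compound = one dose of 20 µM, 1% DMSO | schedule = reaction time 90 min, room temperature, protected from light | technique = resorufin fluorescence at 613 nm | reagent = glucose with 1 mM ATP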
B2AR ag = human beta-2 adrenergic receptor agonism by FAP; AID 504454; response, % (test concentration not listed); Am2.2-beta2AR cells, FAP receptor internalization, flow cytometry; P07550; 0.43% of 340,000 active;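 active means response above a set limit, near 3 SD of response in nonfluorescent compounds, cut at about 42% in these data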
aDG glyco act = alpha-DG glycosylation activation; activation, % at 10 µM; Pro5-aDG cells, alpha-DG glycosylation AlphaScreen (IIH6); 0% Pro5, 100% B10-LARGE cell signal; AID 624168; 0.22% of 360,000 active;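 active means activation of at least 8% versus controls, or a plate z-score of at least 8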;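 further: Pro5 are CHO cells carrying HIG-tagged alpha-DG that lacks glycosylation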
UCH37 inh = inhibitors of human deubiquitinating enzyme UCH37; Q9Y5K5; purified proteasome/UCH37, Ub-AMC cleavage fluorescence; inhibition, % (concentration not given with the values); 0.33% of 330,000 active;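 active means mean inhibition over replicate wells above about 20%, limit read from the data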
Target sequence (Q9Y5K5 whole entry, looked up): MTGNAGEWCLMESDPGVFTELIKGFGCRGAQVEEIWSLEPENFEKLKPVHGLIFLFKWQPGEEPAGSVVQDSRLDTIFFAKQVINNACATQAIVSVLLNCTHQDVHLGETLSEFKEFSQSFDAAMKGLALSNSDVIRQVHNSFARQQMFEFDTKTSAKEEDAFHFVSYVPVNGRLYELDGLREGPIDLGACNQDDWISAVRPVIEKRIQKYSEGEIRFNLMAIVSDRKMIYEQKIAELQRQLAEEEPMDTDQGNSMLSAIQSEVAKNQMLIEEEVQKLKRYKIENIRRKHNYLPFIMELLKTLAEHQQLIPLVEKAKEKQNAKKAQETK
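Test system – human UCH37 enzyme supplied as purified proteasome complex · Incubation – 30 min preincubation with enzyme, 25 min cleavage at room temperature · Detection – AMC fluorescence from Ub-AMC cleavage, excitation 355 nm, emission 460 nm · Benchmarks – no-proteasome wells (full inhibition) and compound-free wells (no inhibition)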
H9c2 protect = myocardial damage modulation in H9c2 cells. H9c2 cardiomyocytes, H2O2 injury protection, ATPLite, 2 h. protection from H2O2 cell death, % at 20 µM. 0.63% of 360,000 active;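 active means compounds giving at least 50% protection of heart cells from peroxide-induced death in the single-dose screen, raw or plate-pattern-corrected value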
UCH37 reconfirm = confirmation of human UCH37 deubiquitinating enzyme inhibitors; shares compounds with UCH37 inh; inhibition, % at 20 µM; 27% of 480 active; Proteasome-bound UCH37, Ub-AMC cleavage fluorescence;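 active means average inhibition over replicates above about 50%, so the earlier screening hit is confirmed, limit read from the data; inactive means the rest, counted as false positives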;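 further: based on cleavage rate fitted by regression over a 30 min kinetic read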
aDG glyco conf = confirmation of alpha dystroglycan glycosylation activators; shares compounds with aDG glyco act; Pro5-aDG cells, alpha-DG glycosylation, IIH6 AlphaLISA; scaled to LARGE-overexpressing B10 cells as 100%; activation, % at 10 µM (by protocol); 17% of 600 active; AID 651671;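 active means activation of at least 7% in one or more replicates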;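 further: cells exposed to compound for two days before detection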
Hits are given with their value; - = inactive; . = no result shown.

SMILES	PfGluPho inh	HKDC1 inhibitor	B2AR ag	aDG glyco act	UCH37 inh	H9c2 protect	aDG glyco conf	others
CC1CCCCC1NC(=O)COC(=O)c1ccc([N+](=O)[O-])o1 (stereo not drawn)	-	-	-	-	30	-	.	UCH37 reconfirm=-
COc1ccc(CC(=O)N/N=C/c2cccnc2)cc1OC	-	-	-	6.5	.	-	-
Cc1nn(C)cc1CNC(=O)COc1ccc(Cl)cc1Cl	-	-	-	15	-	-	-
CC/C(=N\NC(=S)Nc1cc(C)ccc1C)c1ccc(OC(F)F)cc1	-	-	-	5.7	.	-	-
CCOC(=O)/C(=C\C=C1/Sc2cc(OCC)c(OCC)cc2N1CC)C(C)=O	-	-	-	-	29	-	.	UCH37 reconfirm=-
CC(C)c1ccc(-c2cc(C(=O)N3CCOCC3)c3cc(Br)ccc3n2)cc1	-	-	-	4.6	-	-	9.4
COc1ccc(NC(=O)c2ccc(C)cc2)cc1	-	-	-	-	-	-	.
Cc1ccsc1C=NNC(=O)c1cccnc1	.	.	.	.	-	.	.
CC1CC1C(=O)Nc1nc(-c2ccccn2)cs1 (stereo not drawn)	-	-	-	5.1	-	-	-
O=c1c2c3c(sc2ncn1N=Cc1ccc(Br)o1)CCCC3	.	.	.	.	-	.	.
CCOc1ccc(-n2cc(C(=O)N3CCCCCC3)c3cc(OC)c(OC)cc3c2=O)cc1	-	-	-	5.5	-	-	9.9
COc1ccc(NC(=O)/C(C#N)=C\c2ccc(N3CCOCC3)o2)cc1	-	-	-	-	27	-	.	UCH37 reconfirm=-
Clc1ccc2c(N/N=C/c3cccnc3)ccnc2c1	-	-	-	-	.	-	.
O=C(NCCN1CCOCC1)c1ccc(Cl)c(S(=O)(=O)N2CCCCCC2)c1	-	-	-	4.7	-	-	-
CCOC(=O)CN1NC2(CCCCC2)NC1=S	-	-	-	-	-	-	.
CC(O)C(=O)NN=Cc1cccc2ccccc12 (stereo not drawn)	.	.	.	.	-	.	.
O=[N+]([O-])c1cc(-c2nc(-c3ccncc3)no2)cc([N+](=O)[O-])c1	-	-	-	8.7	-	-	-
Cc1ccc(OCC(=O)N2CCOCC2)cc1C	-	-	-	-	-	-	.
CC(=O)c1c(C)[nH]c(C(=O)OCCCCN2C(=O)c3ccccc3C2=O)c1C	-	-	-	6.9	-	-	-
CC(=NNc1ccc([N+](=O)[O-])cc1)c1ccc(O)cc1	.	.	.	.	-	.	.
CC1(C)CCCC2=C1CC1C(=O)N(Cc3cccnc3)C(=O)C1C2 (stereo not drawn)	-	-	-	-	39	-	.	UCH37 reconfirm=-
COc1ccc(C=NNC(=O)c2cccc(NC(=O)c3ccc(Cl)cc3)c2)c(OC)c1	.	.	.	.	-	.	.
CC(CC1CC(COCC(C)C)OC1=O)=NNc1nc(-c2ccccc2)cs1 (stereo not drawn)	.	.	.	.	-	.	.
COC(=O)c1ccc(CSc2ccc3nnc(-c4ccccn4)n3n2)o1	-	-	-	4.7	-	-	-
O=C1Nc2c(Cl)cc(Cl)cc2C1=O	-	-	-	-	62	-	.	UCH37 reconfirm=75
SMILES	PfGluPho inh	HKDC1 inhibitor	B2AR ag	aDG glyco act	UCH37 inh	H9c2 protect	aDG glyco conf	others
c1ccc(NC2=Nc3cccc4cccc2c34)cc1	-	-	-	-	-	-	.
COc1cc(C=NN2CCN(C3c4ccccc4-c4ccccc43)CC2)ccc1O	.	.	.	.	-	.	.
CCOC(=O)c1ccc(N2C(=O)c3n[nH]c(C)c3C2c2ccccc2)cc1 (stereo not drawn)	-	-	-	28	-	-	-
CN(C)c1ccc(C(=O)OCc2ccccc2)cc1	-	-	-	-	-	-	.
O=C(NC1(O)C(=O)c2ccccc2C1=O)c1c(Cl)cccc1Cl	-	-	-	-	80	-	.	UCH37 reconfirm=52
CCN(CC)C(=O)C(=O)NN=Cc1ccc(C(=O)O)cc1	.	.	.	.	-	.	.
O=C(c1ccc2c(c1)OCO2)N(Cc1cccs1)C1(C(=O)NC2CCCCC2)CCCCC1	-	-	-	7.4	-	-	-
O=C(Cc1cccs1)N(Cc1cccs1)C1(C(=O)NC2CCCC2)CCCCC1	-	-	-	-	-	-	.
CC(C)N1CCN(c2ccc(OCC3COC(Cn4cncn4)(c4ccc(Cl)cc4Cl)O3)cc2)CC1 (stereo not drawn)	-	-	-	21	.	-	9.9
Nc1ccc(C(=O)OCC(=O)N2CCOCC2)cc1[N+](=O)[O-]	-	-	-	-	38	-	.	UCH37 reconfirm=-
Cc1ccc(C(=O)N2Cc3ccccc3CC2C(=O)O)cc1 (stereo not drawn)	-	-	-	-	-	-	.
O=C(NC1(O)C(=O)c2ccccc2C1=O)c1ccccc1	-	-	-	-	84	-	.	UCH37 reconfirm=74
COc1ccc(NC(=O)NC[C@@H]2CC[C@@H](Cc3ccc(-c4ccccc4)cc3)O2)cc1	-	-	-	6.4	-	-	-
CCc1cc(CNC(=O)c2ccc3nc(Cc4ccc(OC)c(OC)c4)oc3c2)on1	-	-	-	8.2	-	-	-
NC(=O)c1c(NC(=O)Cn2nc(C(=O)O)c3ccccc3c2=O)sc2c1CCCC2	-	-	-	-	-	-	.
S=C(NCc1ccccc1)NCc1ccco1	-	-	-	-	-	-	.
O=c1c(C=NO)c(Nc2ccccc2)nc2ccccn12	.	.	.	.	-	.	.
CC[C@]1(C(=O)OC)[C@H]2C(=O)N(C)C(=O)[C@H]2[C@H]2CN=C(SCc3ccc(C(=O)OC)cc3)N21	-	-	-	5.9	-	-	-
CN=C1SC(CC(=O)Nc2ccc(F)cc2F)C(=O)N1N=C(C)c1cccc(OCC(=O)O)c1 (stereo not drawn)	.	.	.	.	-	.	.
COc1cccc(C(=O)N/N=C(/c2ccccc2)c2ccccn2)c1	-	-	-	-	.	-	.
COc1ccc(NC(=O)c2cc(F)cc(F)c2)cc1Cl	-	-	-	-	-	-	.
COc1ccc(Cn2nnnc2C(c2ccccc2)N2CCN(C3CCCC3)CC2)cc1 (stereo not drawn)	-	-	-	-	-	-	.
O=C(Nc1ccc(-n2cc(Cl)cn2)cc1)c1ccncc1	-	-	-	2.8	-	-	-
Cn1c(Cl)c(C=NOC(=O)c2cccc(Cl)c2)c2ccccc21	.	.	.	.	-	.	.
Clc1ccc(-c2cc(C3CCNCC3)[nH]n2)cc1	-	-	-	6.9	-	-	-
Cc1cc(=O)[nH]c(N=C(N)Nc2ccc3c(c2)OCCO3)n1	.	.	.	.	-	.	.
COc1ccc(/C(CC2(O)C(=O)Nc3ccccc32)=N\O)cc1 (stereo not drawn)	-	-	-	6.6	.	-	-
Cc1ccc(NCc2ccccc2OCc2ccccc2F)cc1	-	-	-	-	-	-	.
CN(c1ccccc1)S(=O)(=O)c1ccc(C(=O)NCc2cccs2)cc1	-	-	-	2.5	-	-	-

Source: PubChem
